pEC50, pIC50: −log10 of the molar value. Active and inactive are the calls of the source. The rule behind the calls is not given here.
Assays:
[1] = tested on: HL-60; experiment: Antiproliferative activity against human HL60 cells after 72 hrs by XTT assay; type: functional, cell-based; details: HL-60, 72 h
[2] = Cytotoxicity against human Hep2 cells assessed as reduction in cell viability after 3 days by CellTiter-Glo assay; type: cell-based; details: HEp-2 cells
[3] = tested on: CCRF-CEM; experiment: Antiproliferative activity against human CCRF-CEM cells after 3 days by MTS assay; type: functional, cell-based; details: 72 h
[4] = Antiproliferative activity against human CEM-DNR-bulk cells after 3 days by MTS assay; details: 72 h
[5] = tested on: Coxsackievirus B3; experiment: Antiviral activity against Human coxsackie B3 Nancy infected in human HeLa cells assessed as inhibited virus-induced cytopathic effect incubated for 2 days by XTT assay; type: functional, organism-based
[6] = Antiproliferative activity against human K562-TAX cells after 3 days by MTS assay; type: functional, cell-based; details: 72 h
[7] = tested on: MRC5; experiment: Antiproliferative activity against human MRC5 cells after 3 days by MTS assay; details: MRC5, 72 h
[8] = biological target: T1, Adenosine kinase (Homo sapiens, UniProt P55263); experiment: Inhibition of recombinant human ADK using [3H]-adenosine as substrate after 20 mins by TLC scanner-based analysis relative to control
T1 sequence (P55263 whole entry): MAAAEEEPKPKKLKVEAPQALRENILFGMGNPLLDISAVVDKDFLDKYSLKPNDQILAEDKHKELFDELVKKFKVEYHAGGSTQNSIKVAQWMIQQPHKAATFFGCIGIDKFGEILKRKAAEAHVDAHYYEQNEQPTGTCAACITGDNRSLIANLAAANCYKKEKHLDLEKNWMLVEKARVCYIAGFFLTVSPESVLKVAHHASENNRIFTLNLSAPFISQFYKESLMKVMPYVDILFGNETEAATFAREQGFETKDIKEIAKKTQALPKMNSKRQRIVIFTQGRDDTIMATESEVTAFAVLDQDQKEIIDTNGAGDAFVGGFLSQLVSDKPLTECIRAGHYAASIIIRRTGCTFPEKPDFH
In short: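 ADK inhibition: 50 μM adenosine substrate with 10 μM test compound and 97 ng enzyme, 20 min at 37 °C.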

[9] = tested on: Hepatitis C virus; experiment: Antiviral activity against Hepatitis C virus genotype 1b infected in human Huh-luc replicon cells after 3 days by luciferase assay; type: functional, organism-based, Hepacivirus hominis; details: subtype 1b, 72 h
[10] = tested on: HeLa S3; experiment: Antiproliferative activity against human HeLaS3 cells after 72 hrs by XTT assay; type: functional, cell-based; details: HeLa S3, 72 h
[11] = tested on: HCT-116; experiment: Antiproliferative activity against human HCT116 cells after 3 days by MTS assay; type: functional, cell-based; details: HCT-116, 72 h
[12] = biological target: T1, Adenosine kinase; experiment: Substrate activity at recombinant human ADK assessed as compound phosphorylation at 50 uM after 20 mins in presence of [3H]-adenosine by UPLC; type: ADME
[13] = tested on: U2OS; experiment: Antiproliferative activity against human U2OS cells after 3 days by MTS assay; type: functional, cell-based; details: 72 h
[14] = tested on: BJ; experiment: Antiproliferative activity against human BJ cells after 3 days by MTS assay; details: 72 h
[15] = tested on: Human orthopneumovirus; experiment: Antiviral activity against Human respiratory syncytial virus A2 infected in Hep2 cells assessed as reduction in virus-induced cytopathic effect incubated for 4 days by CellTiter-Glo viability reagent based assay; type: functional, organism-based
[16] = tested on: K562; experiment: Antiproliferative activity against human K562 cells after 3 days by MTS assay; type: functional, cell-based; details: K562, 72 h
[17] = tested on: Hepatitis C virus; experiment: Antiviral activity against Hepatitis C virus genotype 2a infected in human Huh-luc replicon cells after 3 days by luciferase assay; type: functional, organism-based, Hepacivirus hominis; details: subtype 2a, 72 h
[18] = tested on: A549; experiment: Antiproliferative activity against human A549 cells after 3 days by MTS assay; type: functional, cell-based; details: A549, 72 h
[19] = tested on: dengue virus type 2; experiment: Antiviral activity against Dengue virus 2 Thailand/16681/84 infected in African green monkey Vero cells assessed as inhibition of virus replication incubated for 3 days by fluorescence microscopy; type: functional, organism-based
[20] = tested on: HepG2; experiment: Antiproliferative activity against human HepG2 cells after 72 hrs by XTT assay; type: functional, cell-based; details: HepG2, 72 h
[21] = tested on: HCT-116; experiment: Antiproliferative activity against p53 gene knocked out human HCT116 cells after 3 days by MTS assay; type: functional, cell-based; details: HCT-116, 72 h
[22] = tested on: Human alphaherpesvirus 1; experiment: Antiviral activity against human herpesvirus 1 HF infected in African green monkey Vero cells assessed as inhibited virus-induced cytopathic effect incubated for 3 days by XTT assay; type: functional, organism-based
[23] = tested on: Influenza A virus; experiment: Antiviral activity against Influenza A virus (A/Mexico/4108/2009(H1N1)) infected in MDCK cells assessed as inhibited virus-induced cytopathic effect incubated for 2 days by XTT assay; type: functional, organism-based

| SMILES | pIC50 [1] | CC50 at 72 h [2] [µM] | pIC50 [3] | pIC50 [4] | Activity [5] | pIC50 [6] | pIC50 [7] | pIC50 [8] | pEC50 [9] | pIC50 [10] | pIC50 [11] | Activity [12] [%] | pIC50 [13] | pIC50 [14] | Activity [15] | pIC50 [16] | pEC50 [17] | pIC50 [18] | Activity [19] | pIC50 [20] | other results |
| --- | --- | --- | --- | --- | --- | --- | --- | --- | --- | --- | --- | --- | --- | --- | --- | --- | --- | --- | --- | --- | --- |
| Cn1ccc2c1c1c(-c3ccoc3)ncnc1n2[C@@H]1O[C@H](CO)[C@@H](O)[C@H]1O | < 4.30 | > 44.4 | < 4.30 | < 4.30 | inactive | < 4.30 | < 4.30 | < 5.00 | 4.69 | < 4.30 | 5.09 | 9 | 5.62 | < 4.30 | inactive | 6.03 | 5.46 | < 4.30 | inactive | < 4.30 | pIC50 [21]: 5.05; Activity [22]: inactive; Activity [23]: inactive |
| Cn1ccc2c1c1c(-c3cc4ccccc4o3)ncnc1n2[C@@H]1O[C@H](CO)[C@@H](O)[C@H]1O | < 4.30 | 26.9 to 44.4 | 4.78 | 4.53 | inactive | 4.53 | < 4.30 | 6.52 | 5.80 | < 4.30 | 4.34 | 0 | 4.36 | < 4.30 | inactive | < 4.30 | 4.49 | < 4.30 | inactive | < 4.30 | pIC50 [21]: 4.32; Activity [22]: inactive; Activity [23]: inactive |
| Cn1ccc2c3c(-c4ccoc4)ncnc3n([C@@H]3O[C@H](CO)[C@@H](O)[C@H]3O)c21 | < 4.30 | > 44.4 | < 4.30 | < 4.30 | inactive | < 4.30 | < 4.30 | < 5.00 | 4.78 | < 4.30 | < 4.30 | 0 | < 4.30 | < 4.30 | inactive | < 4.30 | < 4.35 | < 4.30 | inactive | < 4.30 | pIC50 [21]: < 4.30; Activity [22]: inactive; Activity [23]: inactive |
| CN(C)c1ncnc2c1c1c(ccn1C)n2[C@@H]1O[C@H](CO)[C@@H](O)[C@H]1O | < 4.30 | > 44.4 | < 4.30 | < 4.30 | inactive | < 4.30 | < 4.30 | < 5.00 | < 4.35 | < 4.30 | < 4.30 | 0 | < 4.30 | < 4.30 | inactive | < 4.30 | < 4.35 | < 4.30 | inactive | < 4.30 | pIC50 [21]: < 4.30; Activity [22]: inactive; Activity [23]: inactive |
| Cn1ccc2c3c(N)ncnc3n([C@@H]3O[C@H](CO)[C@@H](O)[C@H]3O)c21 | < 4.30 | 34.6 to 44.4 | < 4.30 | < 4.30 | inactive | < 4.30 | < 4.30 | < 5.00 | 4.56 | < 4.30 | < 4.30 | 0 | < 4.30 | < 4.30 | inactive | < 4.30 | 4.47 | < 4.30 | inactive | < 4.30 | pIC50 [21]: < 4.30; Activity [22]: inactive; Activity [23]: inactive |
| Cn1ccc2c1c1c(N)ncnc1n2[C@@H]1O[C@H](CO)[C@@H](O)[C@H]1O | 5.64 | 40.9 to 44.4 | 4.30 | < 4.30 | inactive | < 4.30 | < 4.30 | < 5.00 | 6.34 | < 4.30 | < 4.30 | 68 | 4.30 | < 4.30 | inactive | < 4.30 | 6.66 | < 4.30 | inactive | < 4.30 | pIC50 [21]: < 4.30; Activity [22]: inactive; Activity [23]: inactive |
| OC[C@H]1O[C@@H](n2c3ccoc3c3c(-c4cc5ccccc5o4)ncnc32)[C@H](O)[C@@H]1O | < 4.30 | > 44.4 | 4.85 | 4.43 | inactive | 4.61 | < 4.30 | 6.47 | 5.27 | < 4.30 | 4.31 | 58 | 4.42 | < 4.30 | inactive | 4.40 | < 4.35 | 4.31 | inactive | 5.55 | pIC50 [21]: 4.33; Activity [22]: inactive; Activity [23]: inactive |
| Cn1ccc2c3c(-c4cc5ccccc5o4)ncnc3n([C@@H]3O[C@H](CO)[C@@H](O)[C@H]3O)c21 | < 4.30 | 27.5 to 29.1 | 5.02 | 4.51 | inactive | 4.64 | 4.34 | 6.33 | 5.11 | < 4.30 | 4.44 | 0 | 4.54 | 4.35 | inactive | 4.65 | 4.81 | 4.45 | inactive | < 4.30 | pIC50 [21]: 4.44; Activity [22]: inactive; Activity [23]: inactive |
| Cn1ccc2c3c(-c4ccco4)ncnc3n([C@@H]3O[C@H](CO)[C@@H](O)[C@H]3O)c21 | 5.52 | 2.63 to 16.4 | 5.87 | 5.66 | inactive | 5.62 | 5.23 | 5.45 | 6.47 | 5.53 | 5.42 | 0 | 5.46 | 5.27 | inactive | 5.39 | 6.11 | 5.24 | inactive | < 4.30 | pIC50 [21]: 5.40; Activity [22]: inactive; Activity [23]: inactive |
| Cc1ncnc2c1c1ccn(C)c1n2[C@@H]1O[C@H](CO)[C@@H](O)[C@H]1O | < 4.30 | > 44.4 | < 4.30 | < 4.30 | inactive | < 4.30 | < 4.30 | < 5.00 | < 4.35 | < 4.30 | < 4.30 | 0 | < 4.30 | < 4.30 | inactive | < 4.30 | < 4.35 | < 4.30 | inactive | < 4.30 | pIC50 [21]: < 4.30; Activity [22]: inactive; Activity [23]: inactive |
| COc1ncnc2c1c1ccn(C)c1n2[C@@H]1O[C@H](CO)[C@@H](O)[C@H]1O | < 4.30 | > 44.4 | < 4.30 | < 4.30 | inactive | < 4.30 | < 4.30 | < 5.00 | < 4.35 | < 4.30 | < 4.30 | 0 | < 4.30 | < 4.30 | inactive | < 4.30 | < 4.35 | < 4.30 | inactive | < 4.30 | pIC50 [21]: < 4.30; Activity [22]: inactive; Activity [23]: inactive |
| Nc1ncnc2c1ncn2[C@@H]1O[C@H](CO)[C@@H](O)[C@H]1O [ADENOSINE] | – | – | – | – | – | – | – | – | – | – | – | 73 | – | – | – | – | – | – | – | – | – |
| CC(C)C(=O)OC[C@H]1O[C@@H](n2ccc(N)nc2=O)[C@](C)(F)[C@@H]1OC(=O)C(C)C [MERICITABINE] | – | > 44.4 | – | – | – | – | – | – | – | – | – | – | – | – | – | – | – | – | – | – | – |
